# Test results published in ChEMBL document CHEMBL1122273, “5-sulfamoylorthanilic acids, a sulfonamide series with salidiuretic activity” (J Med Chem, 1983).
# Calls of active or inactive are those of the source. The rule behind the calls is not given here.
# Assays:
# Rattus norvegicus [1] = organism: Rattus norvegicus; experiment: Saluretic activity in the rat measured as concentration of Na+ in urine; assay type: functional
# How it was run: (§1)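 Rats deprived of food 24 h, water ad libitum, dosed 50 mg/kg by stomach tube as suspension in 2% starch, no extra water load. Groups of three in diuresis funnels; urine over first 5 h collected. Na⁺ and K⁺ by flame photometry, Cl⁻ argentometrically; expressed as mequiv/kg.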
# Canis familiaris [2] = experiment: Saluretic activity in the dog measured as concentration of K+ in urinary excretion (2 animals/dose) at (dose 1.56 mg/Kg, po); assay type: functional, Canis lupus familiaris, Urine
# How it was run: (§2)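 Male beagles trained to rest on a table and to accept stomach tube and catheter. Food withdrawn 24 h before, tap water ad libitum. Bladder emptied by catheter, then 20 mL/kg tap water by stomach tube. Catheterized hourly up to 8 h with 4 mL/kg water orally each time; first 2 h urine served as control. Oral dosing after second catheterization. Pooled 1–6 h urine; Na⁺/K⁺ by flame photometry, Cl⁻ argentometrically.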
# Rattus norvegicus [3] = organism: Rattus norvegicus; experiment: Diuretic activity in the rats, determined by a modified Lipschitz test; assay type: functional, Urine
# How it was run: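 Modified Lipschitz test: rats deprived of water 24 h, grouped in threes of similar weight in diuresis funnels. Oral dose of 50 mg/kg, suspended in 2% starch solution, by stomach tube.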
# [4] = It is the ratio, measured as saluretic activity in the dog as concentration of Cl- in urinary excretion (dose mg/Kg, po) to that of (Na+)+(K+); assay type: functional, Urine
# How it was run: (§3)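 Trained male beagles, fasted 24 h with tap water ad libitum. Bladder emptied by catheter, then 20 mL/kg tap water by stomach tube, with 4 mL/kg water at each hourly catheterization up to 8 h. The first 2 h of urine served as control. Oral dosing came after the second catheterization, and 1–6 h urine was pooled. Na⁺ and K⁺ were measured by flame photometry, Cl⁻ argentometrically, in mequiv/kg.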
# Rattus norvegicus [5] = organism: Rattus norvegicus; experiment: Saluretic activity in the rat measured as concentration of chloride in urine; assay type: functional; how it was run: as §1
# Canis familiaris [6] = experiment: Saluretic activity in the dog measured as concentration of Na+ in urinary excretion (2 animals/dose) at (dose 1.56 mg/Kg, po); assay type: functional, Canis lupus familiaris, Urine; how it was run: as §2
# [7] = It is the ratio, measured as saluretic activity in the dog as concentration of Na+ in urinary excretion (dose 1.56 mg/Kg, po) to that of K; assay type: functional, Urine; how it was run: as §3
# Rattus norvegicus [8] = organism: Rattus norvegicus; experiment: Saluretic activity in the rat measured as concentration of K+ in urine; assay type: functional; how it was run: as §1
# Canis familiaris [9] = experiment: Saluretic activity in the dog measured as concentration of Cl - in urinary excretion (2 animals/dose) at (dose 1.56 mg/Kg, po); assay type: functional, Canis lupus familiaris, Urine
# How it was run: (§4)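 Male beagles trained to the procedures, food withdrawn 24 h before, tap water ad libitum. Bladder emptied by catheter, then 20 mL/kg tap water by stomach tube, plus 4 mL/kg orally at each hourly catheterization up to 8 h. The first 2 h of urine served as control. Compound given orally after the second catheterization. Urine from 1–6 h post-dose pooled; Na⁺ and K⁺ by flame photometry, Cl⁻ argentometrically, in mequiv/kg.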
# Canis familiaris [10] = experiment: Diuretic activity in the dog (2 animals/dose) at (dose 1.56 mg/Kg), when administered perorally; assay type: functional, Canis lupus familiaris, Urine; how it was run: as §3
# Canis familiaris [11] = experiment: Saluretic activity in the dog measured as concentration of K+ in urinary excretion (2 animals/dose) at (dose 1.56 mg/Kg, perorally); assay type: functional, Canis lupus familiaris, Urine; how it was run: as §4
# [12] = It is the ratio, measured as saluretic activity in the dog as concentration of Na+ in urinary excretion (dose 12.5 mg/Kg, perorally) to that of K; assay type: functional, Urine; how it was run: as §3
# Canis familiaris [13] = experiment: Salidiuretic activity on the basis of the 1.56 mg/Kg perorally dog assay; compound was found to be highly active; assay type: functional, organism-based; details: Canis lupus familiaris; Urine
# Canis familiaris [14] = experiment: Saluretic activity in the dog measured as concentration of Cl - in urinary excretion (2 animals/dose) at (dose 1.56 mg/Kg, perorally); assay type: functional, Canis lupus familiaris, Urine; how it was run: as §4
# [15] = It is the ratio, measured as saluretic activity in the dog as concentration of Cl- in urinary excretion (dose 12.5 mg/Kg, perorally) to that of (Na++K+); assay type: functional, Urine; how it was run: as §3
# Canis familiaris [16] = experiment: Saluretic activity in the dog measured as concentration of Na+ in urinary excretion (2 animals/dose) at (dose 1.56 mg/Kg, perorally); assay type: functional, Canis lupus familiaris, Urine; how it was run: as §2
# Canis familiaris [17] = experiment: Diuretic activity in the dog (2 animals/dose) at (dose 12.5 mg/Kg), when administered perorally; assay type: functional, Canis lupus familiaris, Urine; how it was run: as §3
# Canis familiaris [18] = experiment: Saluretic activity in the dog measured as concentration of Na+ in urinary excretion (2 animals/dose) at (dose 12.5 mg/Kg, perorally); assay type: functional, Canis lupus familiaris, Urine; how it was run: as §2
# Rattus norvegicus [19] = experiment: Salidiuretic activity on the basis of the 50 mg/kg perorally rat assay; NA means inactive; details: Urine
# Canis familiaris [20] = experiment: Saluretic activity in the dog measured as concentration of K+ in urinary excretion (2 animals/dose) at (dose 12.5 mg/Kg, perorally); assay type: functional, Canis lupus familiaris, Urine; how it was run: as §2
# Canis familiaris [21] = experiment: Saluretic activity in the dog measured as concentration of Cl - in urinary excretion (2 animals/dose) at (dose 12.5 mg/Kg, perorally); assay type: functional, Canis lupus familiaris, Urine; how it was run: as §4
# [22] = It is the ratio, measured as saluretic activity in the dog as concentration of Cl- in urinary excretion (dose 1.56 mg/Kg, perorally) to that of (Na+)+(K+); assay type: functional, Urine; how it was run: as §3
# [23] = It is the ratio, measured as saluretic activity in the dog as concentration of Na+ in urinary excretion (dose 1.56 mg/Kg, perorally) to that of K; assay type: functional, Urine; how it was run: as §3
# [24] = It is the ratio, measured as saluretic activity in the dog as concentration of Cl- in urinary excretion (dose 12.5 mg/Kg, po) to that of (Na++K+); assay type: functional, Urine; how it was run: as §3
# [25] = It is the ratio, measured as saluretic activity in the dog as concentration of Na+ in urinary excretion(dose 1.56 mg/kg, p.o.) to that of K; assay type: functional, Urine; details: route oral; how it was run: as §3
# Canis familiaris [26] = experiment: Saluretic activity in the dog measured as concentration of K+ in urinary excretion (2 animals/dose) at (dose 12.5 mg/Kg, po); assay type: functional, Canis lupus familiaris, Urine; how it was run: as §2
# Canis familiaris [27] = experiment: Saluretic activity in the dog measured as concentration of Na+ in urinary excretion (2 animals/dose) at (dose 12.5 mg/Kg, po); assay type: functional, Canis lupus familiaris, Urine; how it was run: as §2
# [28] = It is the ratio, measured as saluretic activity in the dog as concentration of Na+ in urinary excretion (dose 12.5 mg/Kg, po) to that of K; assay type: functional, Urine; how it was run: as §3
# [29] = It is the ratio, measured as saluretic activity in the dog as concentration of Cl- in urinary excretion (dose 1.56 mg/Kg, po) to that of (Na+)+(K+); assay type: functional, Urine; how it was run: as §3
# Canis familiaris [30] = experiment: Saluretic activity in the dog measured as concentration of Cl - in urinary excretion (2 animals/dose) at (dose 12.5 mg/Kg, po); assay type: functional, Canis lupus familiaris, Urine; how it was run: as §4
# Canis familiaris [31] = experiment: Sailuric activity in the dog measured as concentration of Cl - in urinary excretion (2 animals/dose) at (dose 1.56 mg/Kg, po); assay type: functional, Canis lupus familiaris, Urine; how it was run: as §4
# [32] = It is the ratio, measured as saluretic activity in the dog as concentration of Na+ in urinary excretion (dose 1.56mg/Kg, po) to that of K; assay type: functional, Urine; how it was run: as §3
# Canis familiaris [33] = experiment: Sailuric activity in the dog measured as concentration of K+ in urinary excretion (2 animals/dose) at (dose 1.56 mg/Kg, po); assay type: functional, Canis lupus familiaris, Urine; how it was run: as §4
# Canis familiaris [34] = experiment: Sailuric activity in the dog measured as concentration of Na+ in urinary excretion (2 animals/dose) at (dose 1.56 mg/Kg, po); assay type: functional, Canis lupus familiaris, Urine; how it was run: as §4
SMILES,Saluretic activity (Rattus norvegicus [1]),Saluretic activity (Canis familiaris [2]),Diuretic activity (Rattus norvegicus [3]),Saluretic activity (Rattus norvegicus [5]),Saluretic activity (Canis familiaris [6]),Saluretic activity (Rattus norvegicus [8]),Saldiuretic activity (Canis familiaris [9]),Diuretic activity (Canis familiaris [10]),Diuretic activity (Canis familiaris [17]),Ratio [29],other results
NS(=O)(=O)c1cc(S(=O)(=O)[O-])c(NCc2ccco2)cc1[S+]([O-])C1CCCCC1.[Na+] (centres undefined),1.3 m equiv 5hr-1 kg-1,0.33 m equiv 6hr-1 kg-1,1.2 mL/kg,1.7 m equiv 5hr-1 kg-1,0.59 m equiv 6hr-1 kg-1,1.4 m equiv 5hr-1 kg-1,1.27 m equiv 6hr-1 kg-1,48.4 ml kg-1 6hr-1,–,–,Ratio [4]: 1.4; Ratio [7]: 1.8
NS(=O)(=O)c1cc(S(=O)(=O)[O-])c(NCc2cccs2)cc1Oc1ccccc1.[K+],0.8 m equiv 5hr-1 kg-1,–,0.8 mL/kg,0.6 m equiv 5hr-1 kg-1,–,0.4 m equiv 5hr-1 kg-1,–,58 ml kg-1 6hr-1,78 ml kg-1 6hr-1,–,Saluretic activity (Canis familiaris [11]): 1.03 m equiv 6hr-1 kg-1; Ratio [12]: 4.7; Saldiuretic activity (Canis familiaris [13]): Active; Saldiuretic activity (Canis familiaris [14]): 4.45 m equiv 6hr-1 kg-1; Ratio [15]: 0.95; Saluretic activity (Canis familiaris [16]): 3.73 m equiv 6hr-1 kg-1; Saluretic activity (Canis familiaris [18]): 6.89 m equiv 6hr-1 kg-1; Diuretic activity (Rattus norvegicus [19]): inactive; Saldiuretic activity (Canis familiaris [20]): 1.47 m equiv 6hr-1 kg-1; Saldiuretic activity (Canis familiaris [21]): 7.84 m equiv 6hr-1 kg-1; Ratio [22]: 0.95; Ratio [23]: 3.6
NS(=O)(=O)c1cc(S(=O)(=O)[O-])c(NCc2ccco2)cc1S(=O)(=O)c1ccccc1.[K+],7.1 m equiv 5hr-1 kg-1,0.25 m equiv 6hr-1 kg-1,3.6 mL/kg,9.8 m equiv 5hr-1 kg-1,0.49 m equiv 6hr-1 kg-1,2.6 m equiv 5hr-1 kg-1,1.09 m equiv 6hr-1 kg-1,35.3 ml kg-1 6hr-1,59.7 ml kg-1 6hr-1,1.5,Ratio [24]: 1.1; Ratio [25]: 2; Saluretic activity (Canis familiaris [26]): 0.93 m equiv 6hr-1 kg-1; Saluretic activity (Canis familiaris [27]): 4 m equiv 6hr-1 kg-1; Ratio [28]: 4.3; Saldiuretic activity (Canis familiaris [30]): 5.28 m equiv 6hr-1 kg-1
NS(=O)(=O)c1cc(S(=O)(=O)[O-])c(NCc2ccco2)cc1S(=O)(=O)C1CCCC1.[Na+],8 m equiv 5hr-1 kg-1,–,4.3 mL/kg,9.5 m equiv 5hr-1 kg-1,–,2 m equiv 5hr-1 kg-1,–,58 ml kg-1 6hr-1,–,1,Saldiuretic activity (Canis familiaris [31]): 5.26 m equiv 6hr-1 kg-1; Ratio [32]: 4.2; Saldiuretic activity (Canis familiaris [33]): 1.02 m equiv 6hr-1 kg-1; Saluretic activity (Canis familiaris [34]): 4.24 m equiv 6hr-1 kg-1
